In publication PMC4486249 (Journal of medicinal chemistry, 2010):
Entries after “also recorded” stand apart in the source; their conditions may differ. Where a SMILES comes first, the peptide text is derived from it.

Legend:
[1] = system: HIV-1HXB2 in MT-4 Luc cells; assay: MT-4 Luc assay, protection from HIV-1-induced cell death; type: cell-based; conditions: for IC50 of inhibition of HIV-1 replication in cells: MT-4 Luc cell system, in words; for inhibitory effect against HIV-1 replication: MT-4 Luc cells infected with HIV-1, luciferase signal, various concentrations (Figure 4)
RT-associated RNase H = RT-associated RNase H (Human immunodeficiency virus type 1 group M subtype B, UniProt P04585); assay: RT-associated RNase H activity assay; type: biochemical, HIV-1
[2] = system: X4-tropic HIV-1HXB2 on MT-4 cells; assay: HIV-1 replication kinetics in MT-4 cells; type: cell-based; conditions: 0.5 μM peptide, replication kinetics (Figure 5B)
Procedure, shortened: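 MT-4 cells (1×10^5) were exposed to HIV-1HXB2-containing culture supernatant (ca. 0.2-50 ng p24) for 30 min at room temperature, then washed and cultured with or without 0.5 μM test peptide. Supernatants were collected at several time points, with cells passaged if necessary. Replication was read out as p24 antigen levels measured by ELISA.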

MT-4 Luc cells = conditions: MT-4 Luc system (Figure 4)

| SMILES | antiviral effect ([1]; MT-4 Luc cells, at a concentration of 20 μM) | anti-HIV-1 activity ([1]; MT-4 Luc cells, below concentrations of 20 μM) | IC50 (RT-associated RNase H) | IC50 of inhibition of HIV-1 replication in cells [1] | inhibitory effect against HIV-1 replication [1] | replication of HIV-1HXB2 [2] | cytotoxicity, comparison (MT-4 Luc cells) |
| --- | --- | --- | --- | --- | --- | --- | --- |
| CC(=O)N[C@@H](CC(C)C)C(=O)N[C@@H](CCC(N)=O)C(=O)N[C@@H](CCC(N)=O)C(=O)N[C@@H](CC(C)C)C(=O)N[C@@H](CC(C)C)C(=O)N[C@@H](Cc1ccccc1)C(=O)N[C@@H](CCCNC(=N)N)C(=O)N[C@@H](CCCNC(=N)N)C(=O)N[C@@H](CCCNC(=N)N)C(=O)N[C@@H](CCCNC(=N)N)C(=O)N[C@@H](CCCNC(=N)N)C(=O)N[C@@H](CCCNC(=N)N)C(=O)N[C@@H](CCCNC(=N)N)C(=O)N[C@@H](CCCNC(=N)N)C(N)=O [Vpr-1 R8] (Ac-LQQLLFRRRRRRRR-NH2) | weak antiviral effect | – | – | – | – | – | – |
| CC[C@H](C)[C@H](NC(C)=O)C(=O)N[C@@H](Cc1c[nH]cn1)C(=O)N[C@@H](Cc1ccccc1)C(=O)N[C@@H](CCCNC(=N)N)C(=O)N[C@H](C(=O)NCC(=O)N[C@@H](CCCNC(=N)N)C(=O)N[C@@H](CCCNC(=N)N)C(=O)N[C@@H](CCCNC(=N)N)C(=O)N[C@@H](CCCNC(=N)N)C(=O)N[C@@H](CCCNC(=N)N)C(=O)N[C@@H](CCCNC(=N)N)C(=O)N[C@@H](CCCNC(=N)N)C(=O)N[C@@H](CCCNC(=N)N)C(N)=O)[C@@H](C)CC [Vpr-2 R8] (Ac-IHFRIGRRRRRRRR-NH2) | – | no significant anti-HIV-1 activity | – | – | – | – | – |
| CC[C@H](C)[C@H](NC(=O)[C@H](CCCNC(=N)N)NC(=O)[C@H](Cc1ccccc1)NC(=O)[C@H](Cc1cnc[nH]1)NC(=O)[C@@H](NC(=O)[C@H](Cc1ccccc1)NC(=O)[C@H](CC(C)C)NC(=O)[C@H](CC(C)C)NC(=O)[C@H](CCC(N)=O)NC(=O)[C@H](CCC(N)=O)NC(=O)[C@H](CC(C)C)NC(C)=O)[C@@H](C)CC)C(=O)NCC(=O)N[C@@H](CCCNC(=N)N)C(=O)N[C@@H](CCCNC(=N)N)C(=O)N[C@@H](CCCNC(=N)N)C(=O)N[C@@H](CCCNC(=N)N)C(=O)N[C@@H](CCCNC(=N)N)C(=O)N[C@@H](CCCNC(=N)N)C(=O)N[C@@H](CCCNC(=N)N)C(=O)N[C@@H](CCCNC(=N)N)C(N)=O [Vpr-3 R8] | – | – | > 500 nM | submicromolar | significant inhibitory effects | quite low; also recorded: extensively suppressed | less cytotoxic than Vpr-4 R8 |
| CC[C@H](C)[C@H](NC(=O)[C@H](C)NC(=O)[C@H](CCC(=O)O)NC(C)=O)C(=O)N[C@H](C(=O)N[C@@H](CCCNC(=N)N)C(=O)N[C@H](C(=O)N[C@@H](CC(C)C)C(=O)N[C@@H](CCC(N)=O)C(=O)N[C@@H](CCC(N)=O)C(=O)N[C@@H](CC(C)C)C(=O)N[C@@H](CC(C)C)C(=O)N[C@@H](Cc1ccccc1)C(=O)N[C@H](C(=O)N[C@@H](Cc1c[nH]cn1)C(=O)N[C@@H](Cc1ccccc1)C(=O)N[C@@H](CCCNC(=N)N)C(=O)N[C@H](C(=O)NCC(=O)N[C@@H](CCCNC(=N)N)C(=O)N[C@@H](CCCNC(=N)N)C(=O)N[C@@H](CCCNC(=N)N)C(=O)N[C@@H](CCCNC(=N)N)C(=O)N[C@@H](CCCNC(=N)N)C(=O)N[C@@H](CCCNC(=N)N)C(=O)N[C@@H](CCCNC(=N)N)C(=O)N[C@@H](CCCNC(=N)N)C(N)=O)[C@@H](C)CC)[C@@H](C)CC)[C@@H](C)CC)[C@@H](C)CC [Vpr-4 R8] | – | – | > 500 nM | submicromolar | significant inhibitory effects | – | – |
